≈ marks a conversion by molar mass, not a printed value.
Assays:
Escherichia coli = assay: Inhibition of beta lactamase CMY-2 in Escherichia coli 77 assessed as potentiation of ceftazidime-induced antibacterial activity by measuring diameter of zone inhibition at 0.3 mg incubated for 18 hrs in presence of 30 ug ceftazidime by CLSI disc diffusion method (Rvb=13 mm)
Procedure, shortened: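 AmpC combination disc test on Mueller-Hinton agar, following EUCAST guidance and Yagi et al. Inhibition zones were compared between a CAZ-30 disc and a ceftazidime disc plus agent or PBA, each at 0.3 mg per disc. Plates were incubated at 35 °C for 18 h. A zone difference of at least 5 mm was counted as inhibition.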

Klebsiella pneumoniae = assay: Inhibition of beta lactamase KPC-3 in Klebsiella pneumoniae 81 assessed as potentiation of meropenem-induced antibacterial activity by measuring meropenem MIC at 16 mg/L incubated for 18 hrs by broth dilution method (reference value: […] mg/L)
Pseudomonas aeruginosa = assay: Inhibition of beta lactamase AmpC in Pseudomonas aeruginosa 700 assessed as potentiation of ceftazidime-induced antibacterial activity by measuring ceftazidime MIC at 16 mg/L incubated for 18 hrs by broth dilution method (reference value: >[…] mg/L)
Burkholderia cepacia = assay: Bactericidal activity against Burkholderia cepacia ATCC 25416 measured after 18 hrs by CLSI broth dilution method; type: functional; conditions: ATCC 25416, 18 h
Procedure, shortened: (§1)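 Strains stored at -80 °C and subcultured twice on tryptic soy agar before testing. Compounds dissolved in DMSO. […] MBC then determined per CLSI recommendations.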

[1] = tested on: Bordetella bronchiseptica; assay: Bactericidal activity against Bordetella bronchiseptica ATCC 4617 measured after 18 hrs by CLSI broth dilution method; type: functional; conditions: ATCC 4617, 18 h; procedure, shortened: as §1
Enterococcus faecium = assay: Bactericidal activity against Enterococcus faecium ATCC 6057 measured after 18 hrs by CLSI broth dilution method; type: functional; conditions: ATCC 6057, 18 h; procedure, shortened: as §1

Row | SMILES | inhibition zone (IZ) (Escherichia coli) [mm] | MIC (Klebsiella pneumoniae) [µg/mL] | MIC (Pseudomonas aeruginosa) [µg/mL] | MBC (Burkholderia cepacia) [µg/mL] | MBC [1] [µg/mL] | MBC (Enterococcus faecium) [µg/mL]
1 | C[Si]1(C)OB(O)c2c(F)c(F)c(F)c(F)c21 | 22 | 16 | > 64 | – | – | –
2 | C[Si]1(C)OB(O)c2c(F)c3c(c(F)c21)B(O)OC3 | 20 | 16 | > 64 | 100 (≈ 371 µM) | 400 (≈ 1480 µM) | –
3 | C[Si]1(C)OB(O)c2ccc(B(O)O)cc21 | 22 | 4 | 32 | – | – | 400 (≈ 1800 µM)
4 | C[Si]1(C)OB(O)c2ccc(F)c(F)c21 | 22 | 8 | > 64 | – | – | –
5 | C[Si]1(C)OB(O)c2cc3c(c(F)c21)COB3O | 20 | 8 | > 64 | – | – | –
6 | C[Si]1(C)OB(O)c2ccc(C(F)(F)F)cc21 | – | – | – | – | – | 50 (≈ 203 µM)
